Laboratory results from ChEMBL document CHEMBL2401717, “Synthesis and bioactive evaluation of novel hybrids of metronidazole and berberine as new type of antimicrobial agents and their transportation behavior by human serum albumin” (Bioorg Med Chem, 2013).

What was measured:
[1] = system: Candida albicans; assay: Antifungal activity against Candida albicans after 24 hrs by twofold broth dilution method; assay type: functional
Procedure, shortened: (§1)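 MIC by NCCLS-recommended twofold broth microdilution, run in triplicate. Strains: B. subtilis ATCC6633, E. coli DH52, M. luteus ATCC4698, P. vulgaris ATCC6896, S. dysenteriae, S. aureus ATCC25923, MRSA N315, C. albicans ATCC76615, C. mycoderma. References were chloromycin, norfloxacin and berberine for bacteria, and fluconazole for fungi.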

[2] = Stability of the compound at 30 to 80 degC after 30 mins by UV spectrophotometry; assay type: physicochemical; conditions: 0.5 h
Procedure, shortened: (§2)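 Stability followed by UV spectrometry across pH 6.5–8.5 and temperatures 30–80 °C.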

[3] = Stability of the compound at pH 6.5 to 8.5 after 30 mins by UV spectrophotometry; assay type: physicochemical; conditions: buffer, pH 6.5, 0.5 h; procedure, shortened: as §2
[4] = system: Pseudomonas aeruginosa; assay: Antibacterial activity against Pseudomonas aeruginosa after 24 hrs by twofold broth dilution method; assay type: functional
Procedure, shortened: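 Twofold broth dilution in 96-well microplates following NCCLS guidance; MIC read as the endpoint; tests run in triplicate.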

[5] = system: Escherichia coli; assay: Antibacterial activity against Escherichia coli DH52 after 24 hrs by twofold broth dilution method; assay type: functional; conditions: DH52, 24 h; procedure, shortened: as §1
[6] = system: Shigella dysenteriae; assay: Antibacterial activity against Shigella dysenteriae after 24 hrs by twofold broth dilution method; assay type: functional; procedure, shortened: as §1
[7] = system: Micrococcus luteus; assay: Antibacterial activity against Micrococcus luteus ATCC 4698 after 24 hrs by twofold broth dilution method; assay type: functional; conditions: ATCC 4698, 24 h; procedure, shortened: as §1
[8] = system: Staphylococcus aureus; assay: Antibacterial activity against Staphylococcus aureus ATCC 25923 after 24 hrs by twofold broth dilution method; assay type: functional; conditions: ATCC 25923, 24 h; procedure, shortened: as §1
[9] = system: Staphylococcus aureus; assay: Antibacterial activity against methicillin-resistant Staphylococcus aureus N315 after 24 hrs by twofold broth dilution method; assay type: functional; conditions: N315, 24 h; procedure, shortened: as §1
[10] = system: Bacillus subtilis; assay: Antibacterial activity against Bacillus subtilis after 24 hrs by twofold broth dilution method; assay type: functional; procedure, shortened: as §1
[11] = Octanol-water partition coefficient, log P of the compound after 24 hrs by UV-Vis spectrophotometry; assay type: physicochemical
[12] = system: Proteus vulgaris; assay: Antibacterial activity against Proteus vulgaris after 24 hrs by twofold broth dilution method; assay type: functional; procedure, shortened: as §1
[13] = Solubility of the compound in phosphate buffer at pH 7.5 after 20 hrs by UV spectrophotometry; assay type: physicochemical
Procedure, shortened: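 Phosphate buffer pH 7.5 added to solid; suspension sonicated 10 min, then shaken at room temperature for 20 h and centrifuged. Supernatant concentration read by UV absorbance against a regression calibration curve (278 and 340 nm).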

[14] = system: Candida; assay: Antifungal activity against Candida mycoderma after 24 hrs by twofold broth dilution method; assay type: functional; procedure, shortened: as §1
[15] = target: T1, Albumin (Homo sapiens, UniProt P02768); assay: Binding affinity to human serum albumin assessed as decrease in fluorescence quenching at 286K by UV-Vis spectroscopy; assay type: ADME; conditions: isolated protein
T1 sequence (P02768 whole entry): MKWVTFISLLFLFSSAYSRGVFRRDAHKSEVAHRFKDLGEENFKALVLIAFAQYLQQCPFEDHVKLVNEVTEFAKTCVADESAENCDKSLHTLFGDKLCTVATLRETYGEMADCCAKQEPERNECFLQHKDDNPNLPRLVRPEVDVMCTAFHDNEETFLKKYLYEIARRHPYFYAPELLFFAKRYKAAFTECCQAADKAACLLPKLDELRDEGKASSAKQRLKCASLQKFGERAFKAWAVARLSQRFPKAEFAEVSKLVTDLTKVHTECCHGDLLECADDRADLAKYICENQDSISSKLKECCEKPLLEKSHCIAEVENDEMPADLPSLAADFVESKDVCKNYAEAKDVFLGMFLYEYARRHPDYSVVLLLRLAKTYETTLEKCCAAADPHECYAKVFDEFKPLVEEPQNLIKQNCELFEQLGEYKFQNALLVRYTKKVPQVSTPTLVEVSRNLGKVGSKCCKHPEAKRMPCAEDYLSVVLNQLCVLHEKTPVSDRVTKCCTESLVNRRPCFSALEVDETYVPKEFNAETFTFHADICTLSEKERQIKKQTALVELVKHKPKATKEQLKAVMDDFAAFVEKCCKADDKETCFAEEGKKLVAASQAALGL
Procedure, shortened: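 Fluorescence of HSA fixed at 1.0 × 10^-5 mol L^-1, titrated with compound in 0.2 × 10^-5 mol L^-1 steps. Excitation 295 nm, emission scanned 300–450 nm, slits 2.5 nm, 1.0 cm quartz cells. Spectra recorded at several temperatures (286, 295, 298, 304, 310 K are cited in places). Data fitted by Stern–Volmer, modified Stern–Volmer and Scatchard equations to give binding constants and site number.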

[16] = target: T1, Albumin; assay: Binding affinity to human serum albumin by UV-Vis spectrophotometry; assay type: ADME; conditions: isolated protein
Procedure, shortened: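 HSA UV–vis absorption spectrum compared with the difference spectrum of HSA–compound complex minus compound at equal concentration; recorded at room temperature in 1.0 cm quartz cells.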

[17] = system: Pseudomonas aeruginosa; assay: Ratio of clinafloxacin MIC to compound MIC for Pseudomonas aeruginosa; assay type: functional
[18] = system: Candida; assay: Ratio of fluconazole MIC to compound MIC for Candida mycoderma; assay type: functional
Procedure, shortened: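 MICs for the compound and for fluconazole against Candida mycoderma were measured in parallel by twofold broth microdilution in 96-well plates, following NCCLS guidance, in triplicate. The ratio was then taken from the two MICs.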

[19] = system: Staphylococcus aureus; assay: Ratio of berberin MIC to compound MIC for Staphylococcus aureus ATCC 25923; assay type: functional
[20] = system: Escherichia coli; assay: Ratio of chloromycin MIC to compound MIC for Escherichia coli DH52; assay type: functional
[21] = system: Staphylococcus aureus; assay: Ratio of chloromycin MIC to compound MIC for Staphylococcus aureus ATCC 25923; assay type: functional
[22] = system: Bacillus subtilis; assay: Ratio of chloromycin MIC to compound MIC for Bacillus subtilis; assay type: functional

Row | SMILES | MIC [1] | Stability [2] | Stability [3] | MIC [4] | MIC [5] | MIC [6] | MIC [7] | MIC [8] | MIC [9] | MIC [10] | logP at 24 h [11] | MIC [12] | solubility at 20 h [13] | MIC [14] | further results
1 | COc1ccc2cc3[n+](cc2c1OCCN(CCn1cnc([N+](=O)[O-])c1)Cc1ccc(F)cc1F)CCc1cc2c(cc1-3)OCO2.[Cl-] | 16 µg/mL | Stable | Stable | 16 µg/mL | 16 µg/mL | 4 µg/mL | 16 µg/mL | 16 µg/mL | 32 µg/mL | 32 µg/mL | 0.5 | 16 µg/mL | 94 µg/mL | 8 µg/mL | 
2 | COc1ccc2cc3[n+](cc2c1OCCN(CCn1cnc([N+](=O)[O-])c1)Cc1ccc(Cl)cc1)CCc1cc2c(cc1-3)OCO2.[Cl-] | 64 µg/mL | Stable | Stable | 64 µg/mL | 64 µg/mL | 128 µg/mL | 32 µg/mL | 32 µg/mL | 64 µg/mL | 64 µg/mL | 0.48 | 64 µg/mL | 64.8 µg/mL | 16 µg/mL | 
3 | COc1ccc2cc3[n+](cc2c1OCCN(CCn1cncc1[N+](=O)[O-])Cc1ccc(F)cc1F)CCc1cc2c(cc1-3)OCO2.[Cl-] | 8 µg/mL | Stable | Stable | 8 µg/mL | 8 µg/mL | 4 µg/mL | 8 µg/mL | 8 µg/mL | 16 µg/mL | 32 µg/mL | 0.52 | 4 µg/mL | 98.1 µg/mL | 1 µg/mL | Activity [15]: Active; Activity [16]: Active; Ratio [17]: 2; Ratio [18]: 4
4 | COc1ccc2cc3[n+](cc2c1OCCN(CCn1cncc1[N+](=O)[O-])Cc1ccc(Cl)cc1)CCc1cc2c(cc1-3)OCO2.[Cl-] | 32 µg/mL | Stable | Stable | 16 µg/mL | 32 µg/mL | 32 µg/mL | 64 µg/mL | 16 µg/mL | 32 µg/mL | 128 µg/mL | 0.53 | 32 µg/mL | 68.1 µg/mL | 64 µg/mL | 
5 | COc1ccc2cc3[n+](cc2c1OCCN(CCn1cncc1[N+](=O)[O-])Cc1ccc(Cl)c(Cl)c1)CCc1cc2c(cc1-3)OCO2.[Cl-] | 8 µg/mL | Stable | Stable | 8 µg/mL | 8 µg/mL | 2 µg/mL | 32 µg/mL | 8 µg/mL | 16 µg/mL | 16 µg/mL | 0.55 | 16 µg/mL | 80.8 µg/mL | 64 µg/mL | 
6 | COc1ccc2cc3[n+](cc2c1OCCN(CCn1cnc([N+](=O)[O-])c1)Cc1ccccc1Cl)CCc1cc2c(cc1-3)OCO2.[Cl-] | 8 µg/mL | Stable | Stable | 16 µg/mL | 16 µg/mL | 16 µg/mL | 16 µg/mL | 4 µg/mL | 16 µg/mL | 4 µg/mL | 0.51 | 64 µg/mL | 95.1 µg/mL | 128 µg/mL | 
7 | COc1ccc2cc3[n+](cc2c1OCCN(CCn1cncc1[N+](=O)[O-])Cc1ccccc1Cl)CCc1cc2c(cc1-3)OCO2.[Cl-] | 4 µg/mL | Stable | Stable | 8 µg/mL | 4 µg/mL | 8 µg/mL | 32 µg/mL | 2 µg/mL | 8 µg/mL | 4 µg/mL | 0.56 | 16 µg/mL | 86.4 µg/mL | 32 µg/mL | Ratio [19]: 8; Ratio [20]: 4; Ratio [21]: 8; Ratio [22]: 4
8 | COc1ccc2cc3[n+](cc2c1OCCN(CCn1cnc([N+](=O)[O-])c1)Cc1cccc(Cl)c1)CCc1cc2c(cc1-3)OCO2.[Cl-] | 16 µg/mL | Stable | Stable | 64 µg/mL | 32 µg/mL | 256 µg/mL | 64 µg/mL | 8 µg/mL | 32 µg/mL | 32 µg/mL | 0.57 | 64 µg/mL | 50.8 µg/mL | 32 µg/mL | 
9 | COc1ccc2cc3[n+](cc2c1OCCN(CCn1cnc([N+](=O)[O-])c1)Cc1ccc(Cl)c(Cl)c1)CCc1cc2c(cc1-3)OCO2.[Cl-] | 16 µg/mL | Stable | Stable | 16 µg/mL | 16 µg/mL | 4 µg/mL | 16 µg/mL | 16 µg/mL | 64 µg/mL | 32 µg/mL | 0.53 | 16 µg/mL | 88.5 µg/mL | 64 µg/mL | 
